Laboratory results from ChEMBL document CHEMBL1129979, “Conformationally constrained deltorphin analogs with 2-aminotetralin-2-carboxylic acid in position 3” (J Med Chem, 1997).

Legend:
Cavia porcellus = species: Cavia porcellus; experiment: The inhibitory concentration activity was measured on guinea pig ileum (GPI); format: functional
Procedure, shortened: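 Guinea pig ileum myenteric plexus-longitudinal muscle strips are mounted between platinum axial wire electrodes in Krebs bicarbonate at 37 °C, gassed with 95% O2/5% CO2, under 1 g tension. Strips are stimulated transmurally at 0.1 Hz, 1 ms, 40 V (supramaximal) and equilibrated 60 min before peptides are added. Single-dose dose-response curves are fitted to the Hill equation by least squares on mean data. IC50 is the concentration giving 50% reduction of contractions.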

Mus musculus = species: Mus musculus; experiment: The inhibitory concentration activity was measured on electrically induced contraction of the mouse vas deferens (MVD); format: functional
Procedure, shortened: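 Mouse vas deferens is mounted between platinum axial wire electrodes in Mg-free Krebs bicarbonate at 34 °C, gassed with 95% O2/5% CO2, under 0.5 g tension. After 15 min equilibration, it is stimulated transmurally at 0.1 Hz, 2 ms, 40 V (supramaximal). Dose-response curves are built by the single-dose method. IC50 is the concentration giving 50% reduction of contractions, from a Hill-equation least-squares fit of mean data.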

[1] = molecular target: Kappa-type opioid receptor (Rattus norvegicus, UniProt P34975)
Mu-type opioid receptor = Mu-type opioid receptor (Rattus norvegicus, UniProt P33535); experiment: The binding affinity was measured using [3H]- DAGO against Opioid receptor mu 1 of rat brain
[2] = molecular target: T1, Delta-type opioid receptor (Rattus norvegicus, UniProt P33533); experiment: The binding affinity was measured using [3H]-DIDII against Opioid receptor delta 1 of rat brain
[3] = molecular target: T1, Delta-type opioid receptor; experiment: The binding affinity was measured using [3H]naltrindole against Opioid receptor delta 1 of rat brain
[4] = molecular target: T1, Delta-type opioid receptor; experiment: The binding affinity was measured using [3H]- TIPPsi against Opioid receptor delta 1

Kappa-type opioid receptor, sequence (P34975 whole entry): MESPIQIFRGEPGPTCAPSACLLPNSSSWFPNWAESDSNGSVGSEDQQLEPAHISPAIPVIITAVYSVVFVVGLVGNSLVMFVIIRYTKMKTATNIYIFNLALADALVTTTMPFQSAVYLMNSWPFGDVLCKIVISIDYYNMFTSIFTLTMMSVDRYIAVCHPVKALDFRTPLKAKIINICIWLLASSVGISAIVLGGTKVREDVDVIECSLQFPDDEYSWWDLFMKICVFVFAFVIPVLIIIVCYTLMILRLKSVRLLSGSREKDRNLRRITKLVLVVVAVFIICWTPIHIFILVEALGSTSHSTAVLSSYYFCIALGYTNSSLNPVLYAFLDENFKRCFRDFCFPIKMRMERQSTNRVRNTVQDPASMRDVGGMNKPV
T1 sequence (P33533 whole entry): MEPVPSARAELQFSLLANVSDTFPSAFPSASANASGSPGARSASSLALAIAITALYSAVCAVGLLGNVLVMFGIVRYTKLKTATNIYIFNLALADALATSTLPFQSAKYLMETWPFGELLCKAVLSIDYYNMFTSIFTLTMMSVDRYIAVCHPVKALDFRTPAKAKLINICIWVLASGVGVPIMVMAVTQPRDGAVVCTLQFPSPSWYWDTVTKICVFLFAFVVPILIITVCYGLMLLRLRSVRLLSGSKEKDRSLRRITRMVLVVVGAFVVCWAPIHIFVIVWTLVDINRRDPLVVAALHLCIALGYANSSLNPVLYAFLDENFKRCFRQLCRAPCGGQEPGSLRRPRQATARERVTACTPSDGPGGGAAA
Mu-type opioid receptor, sequence (P33535 whole entry): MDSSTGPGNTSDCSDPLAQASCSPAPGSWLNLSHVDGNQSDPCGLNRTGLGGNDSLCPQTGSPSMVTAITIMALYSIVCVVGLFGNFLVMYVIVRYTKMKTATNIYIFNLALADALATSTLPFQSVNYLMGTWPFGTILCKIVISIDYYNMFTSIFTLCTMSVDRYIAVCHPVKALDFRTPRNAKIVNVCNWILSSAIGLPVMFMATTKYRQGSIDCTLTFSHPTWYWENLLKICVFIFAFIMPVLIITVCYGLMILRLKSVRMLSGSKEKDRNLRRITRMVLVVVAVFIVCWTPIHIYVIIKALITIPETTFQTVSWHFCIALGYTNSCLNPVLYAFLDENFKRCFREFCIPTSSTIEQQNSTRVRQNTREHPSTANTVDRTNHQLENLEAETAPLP

## CC[C@H](C)[C@H](NC(=O)[C@H](CCC(=O)O)NC(=O)[C@H](Cc1ccccc1)NC(=O)[C@@H](C)NC(=O)[C@@H](N)Cc1ccc(O)cc1)C(=O)N[C@H](C(=O)NCC(N)=O)[C@@H](C)CC
Cavia porcellus
  IC50: 67200 nM
Mus musculus
  IC50: 0.5 nM
[1]
  Ki: > 10000 nM
Mu-type opioid receptor
  Ki: 3190 nM

## CC[C@H](C)[C@H](NC(=O)[C@H](CCC(=O)O)NC(=O)[C@]1(NC(=O)[C@@H](C)NC(=O)[C@@H](N)Cc2ccc(O)cc2)CCc2ccccc2C1)C(=O)N[C@H](C(=O)NCC(N)=O)[C@@H](C)CC
Cavia porcellus
  IC50: 19600 nM
Mus musculus
  IC50: 0.09 nM
[1]
  Ki: > 10000 nM
[2]
  Ki: 0.035 nM
[3]
  Ki: 0.515 nM
Mu-type opioid receptor
  Ki: 731 nM
[4]
  Ki: 0.38 nM

## CC(C)[C@H](NC(=O)[C@H](CC(=O)O)NC(=O)[C@H](Cc1ccccc1)NC(=O)[C@H](C)NC(=O)[C@@H](N)Cc1ccc(O)cc1)C(=O)N[C@H](C(=O)NCC(N)=O)C(C)C
Cavia porcellus
  IC50: > 3000 nM
Mus musculus
  IC50: 0.32 nM

## CC[C@H](C)[C@H](NC(=O)[C@H](CC(=O)O)NC(=O)[C@H](Cc1ccccc1)NC(=O)[C@@H](C)NC(=O)[C@@H](N)Cc1ccc(O)cc1)C(=O)N[C@H](C(=O)NCC(N)=O)[C@@H](C)CC
Cavia porcellus
  IC50: 4210 nM
Mus musculus
  IC50: 0.082 nM
[1]
  Ki: > 10000 nM
[2]
  Ki: 0.056 nM
[3]
  Ki: 0.047 nM
Mu-type opioid receptor
  Ki: 3220 nM
[4]
  Ki: 0.018 nM
